Measurements pooled from the literature.
Target: Mitogen-activated protein kinase 8 (MAPK8, Homo sapiens, UniProt P45983)

COc1cnc(Nc2cccc(S(N)(=O)=O)c2)nc1N1CCN(c2ccccc2)C(=O)C1
remaining binding (binding, competition with immobilised ligand; 1 µM): 76%

Cc1c(NC(=O)c2cc(C(N)=O)nc3cc(F)ccc23)c(C(F)(F)F)nn1Cc1ccc(C(C)(C)C)cc1
remaining binding (cell-free assay, competition with immobilised ligand; 1 µM): 100%

CC(C)(C)c1ccc(-c2nc(CBr)nn2-c2cccc(O)c2)cc1
remaining binding (cell-free assay, competition with immobilised ligand; 10 µM): 73%

Cc1c[nH]c2nccc(Oc3c(F)cc(Nc4cc(Cl)nc(N)n4)cc3F)c12
remaining binding (cell-free assay, competition with immobilised ligand; 0.1 µM): 80%

C[C@H]1CCN(c2nccc(-c3cnn4ncccc34)n2)C1
remaining binding (binding, competition with immobilised ligand; 1 µM): 34%

O=C(NCCCN1CCOCC1)c1ccc(Nc2nccc(-c3cc4ccccc4s3)n2)cc1
remaining binding (binding, competition with immobilised ligand; 1 µM): 9.8%

O=C(NCC1CCOCC1)c1n[nH]cc1NC(=O)c1c(F)cccc1F
remaining binding (binding, competition with immobilised ligand; 1 µM): 16%

C[C@@H]1CN(c2ccc3ncc(-c4ccc5[nH]nc(C6CC6)c5c4)n3n2)C[C@H](C)O1
remaining binding (binding, competition with immobilised ligand; 50 nM): 80%

COc1ncc2cc3ccccc3nc2c1C#N
remaining binding (cell-free assay, competition with immobilised ligand; 5 µM): 100%

CN(C)c1nccc(-c2cnc3ncccn23)n1
remaining binding (binding, competition with immobilised ligand; 1 µM): 59%

CS(=O)(=O)N1CCCC(NC(=O)[C@H](CCC2CCCCC2)NC(=O)c2ccc(CNc3ncnc4c3nnn4-c3ccccc3)cc2)C1 (stereo partly drawn)
remaining binding (cell-free assay, competition with immobilised ligand; 0.1 µM): 85%

O=C(c1ccc(Nc2nccc(-c3cc4ccccc4s3)n2)cc1)N1CCC(N2CCCC2)CC1
remaining binding (binding, competition with immobilised ligand; 1 µM): 2.4%

C[C@H](NC(=O)c1cnc2n1[C@](C)(Cc1ccc(C#N)cc1)C(=O)N2c1cc(Cl)c(F)c(Cl)c1)C(=O)NC1(c2ccccn2)CC1
remaining binding (cell-free assay, competition with immobilised ligand; 1 µM): 81%

COc1ccnn2ncc(-c3ccnc(N(C)C)n3)c12
remaining binding (binding; 1 µM): 75%

CCC(=O)N[C@@H]1CC[C@H](C(=O)N(C)c2ccc(-c3nc4ccccc4o3)cc2)C1
remaining binding (cell-free assay, competition with immobilised ligand; 1 µM): 53%

COc1cnc(Nc2cccc(S(N)(=O)=O)c2)nc1N1CCN(c2ccccc2)CC1
remaining binding (binding, competition with immobilised ligand; 1 µM): 87%

CN(C)c1nccc(-c2cnn3ncccc23)n1
remaining binding (binding, competition with immobilised ligand; 1 µM): 100%

O=C(NCCCN1CCOCC1)c1ccc(Nc2ncc(Cl)c(-c3ccc(Cl)s3)n2)cc1
remaining binding (binding, competition with immobilised ligand; 1 µM): 2.5%

CN(C)c1ncc(F)c(-c2cnn3ncccc23)n1
remaining binding (binding, competition with immobilised ligand; 1 µM): 76%

COCCOc1nc(-c2ccc(Cl)nc2)nc2c1CN(C(=O)c1ncn3ccccc13)CC2
remaining binding (cell-free assay, competition with immobilised ligand; 0.1 µM): 100%

F[C@@H]1CCN(c2nccc(-c3cnn4ncccc34)n2)C1
remaining binding (binding; 1 µM): 89%

CCN1CCN(Cc2ccc(C(=O)Nc3ccc(C)c(Oc4ccc5c(c4)CC(=O)N5)c3)cc2C(F)(F)F)CC1
remaining binding (binding, competition with immobilised ligand; 1 µM): 82%

N[C@H]1CCN(c2nccc(-c3cnn4ncccc34)n2)C1
remaining binding (binding, competition with immobilised ligand; 1 µM): 85%

C[C@H](c1ccnc(Nc2nc3ccc(-c4cc(N(C)C)ncn4)cc3[nH]2)c1)N1CCN(C(=O)CC(F)(F)F)CC1
remaining binding (cell-free assay, competition with immobilised ligand; 0.1 µM): 98%
